Experimental findings from ChEMBL document CHEMBL4196178, “Structure-Based Drug Design of Potent Pyrazole Derivatives against Rhinovirus Replication” (J Med Chem, 2018) are described below.

In data set [1] the target is T1, VP1 capsid protein (Human rhinovirus sp.) (UniProt Q7T664).
T1 sequence (whole entry): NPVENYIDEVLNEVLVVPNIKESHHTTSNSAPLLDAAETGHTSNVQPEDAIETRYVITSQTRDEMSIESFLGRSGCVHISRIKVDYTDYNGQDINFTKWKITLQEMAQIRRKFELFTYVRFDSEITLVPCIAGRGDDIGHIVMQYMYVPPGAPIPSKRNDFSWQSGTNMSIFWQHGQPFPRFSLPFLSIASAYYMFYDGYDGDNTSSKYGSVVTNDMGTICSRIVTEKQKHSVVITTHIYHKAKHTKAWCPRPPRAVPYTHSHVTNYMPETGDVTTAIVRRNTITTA
The data set can be described thus: Inhibition of capsid of VP1 A150V mutant harboring Rhinovirus B14 assessed as reduction of virus induced cytopathic effect at 4 times EC50 concentration after 4th passage measured after 3 days by MTS assay.

Data set [2] addresses T1, VP1 capsid protein (Human rhinovirus sp.). Put plainly: Inhibition of Rhinovirus B14 capsid infected in human HeLa Rh cells assessed as number of wells with full cytopathic effect at EC50 concentration after 3rd passage measured after 3 days by MTS assay relative to control. On the set-up: scale not given: the % may be the effect or the level left. In kind it is cell-based. In short, it runs like this: (§1)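 Confluent HeLa cells were infected with wild-type RV-B14 with compound present at 1x, 2x or 4x in vitro EC₅₀, n=4 wells. Supernatant was diluted 1:10 onto fresh HeLa cells with compound, for four passages. Value is percentage of wells with full CPE.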
For orientation: Cytopathic effects are the visible damage that an infection or toxin causes in cultured cells.

Data set [3] deals with rhinovirus B14. Put plainly: Antiviral activity against Rhinovirus B14 infected in human HeLa Rh cells assessed as reduction in viral replication at 1 uM administered at the time of infection measured after 8 hrs post infection by RT-qPCR analysis. In kind it is functional, organism-based. In short, it runs like this: (§2)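 HeLa Rh cells adhered overnight, then given 1 µM compound 2 h before, at, or 2, 4 or 6 h after RV-B14 infection. Untreated infected cells served as controls. Cells lysed at 8 h post-infection, DNases heat-inactivated at 75 °C for 15 min. Intracellular viral RNA measured by SYBR one-step qRT-PCR against a gBlock standard series, reported as genome equivalents per sample.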
Background: Quantitative PCR measures a nucleic acid by following its amplification.

The target in data set [4] is T1, VP1 capsid protein (Human rhinovirus sp.). The data set can be described thus: Inhibition of Rhinovirus B14 capsid infected in human HeLa Rh cells assessed as number of wells with full cytopathic effect at 2 times EC50 concentration after 1st passage measured after 3 days by MTS assay relative to control. In kind it is cell-based. Set-up: scale not given: the % may be the effect or the level left. In short, it runs like this: as §1

Data set [5] has the same target. Put plainly: Inhibition of capsid of VP1 V191E mutant harboring Rhinovirus B14 assessed as reduction of virus induced cytopathic effect at 2 times EC50 concentration after 4th passage measured after 3 days by MTS assay.
A short description of data set [6]: Cytotoxicity against human HeLa Rh cells assessed as reduction in cell viability after 3 days by MTS assay. In kind it is cell-based. In general terms: Formazan colour is commonly taken as a measure of viable cells.
Data set [7] concerns rhinovirus B14. The data set can be described thus: Inhibition of Rhinovirus B14 capsid infected in human HeLa Rh cells assessed as number of wells with full cytopathic effect at 4 times EC50 concentration after 2nd passage measured after 3 days by MTS assay relative to control. In kind it is functional. On the set-up: scale not given: the % may be the effect or the level left. In short, it runs like this: as §1

Data set [8] concerns the target T1, VP1 capsid protein (Human rhinovirus sp.). Put plainly: Inhibition of Rhinovirus B14 capsid infected in human HeLa Rh cells assessed as number of wells with full cytopathic effect at 4 times EC50 concentration after 1st passage measured after 3 days by MTS assay relative to control. In kind it is cell-based. On the set-up: scale not given: the % may be the effect or the level left. In short, it runs like this: as §1

Data set [9] shares this target. The data set can be described thus: Inhibition of Rhinovirus B14 capsid infected in human HeLa Rh cells assessed as number of wells with full cytopathic effect at 4 times EC50 concentration after 3rd passage measured after 3 days by MTS assay relative to control. In kind it is cell-based. Set-up: scale not given: the % may be the effect or the level left. In short, it runs like this: as §1

The target is the same in data set [10]. The data set can be described thus: Inhibition of capsid of VP1 A150V mutant harboring Rhinovirus B14 assessed as reduction of virus induced cytopathic effect at 2 times EC50 concentration after 4th passage measured after 3 days by MTS assay. In short, it runs like this: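 After four passages of RV-B14 on HeLa cells with compound at 1x, 2x or 4x in vitro EC₅₀ (supernatant transferred 1:10 each passage), virus harvested at passage 4 was sequenced for the VP1 region by Sanger sequencing.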

The target is the same in data set [11]. Put plainly: Inhibition of Rhinovirus B14 capsid infected in human HeLa Rh cells assessed as number of wells with full cytopathic effect at EC50 concentration after 4th passage measured after 3 days by MTS assay relative to control. In kind it is cell-based. On the set-up: scale not given: the % may be the effect or the level left. In short, it runs like this: as §1

A short description of data set [12]: Selectivity index, ratio of CC50 for human HeLa Rh cells to EC50 for Rhinovirus B14 capsid infected in human HeLa Rh cells. In kind it is toxicity, cell-based. The following applies: read-out: Ratio CC50/EC50. In short, it runs like this:
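SI = CC₅₀/EC₅₀ for RV-B14 in HeLa Rh cells, both from the same 3-day 35 °C MTS CPE assay. CC₅₀ was obtained by light-microscope scoring of compound-treated uninfected cells, and EC₅₀ from MTS dose-response. Both values were derived by logarithmic interpolation and reported as median ± median absolute deviation.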

Data set [13] concerns the target T1, VP1 capsid protein (Human rhinovirus sp.). The data set can be described thus: Inhibition of Rhinovirus B14 capsid infected in human HeLa Rh cells assessed as number of wells with full cytopathic effect at 2 times EC50 concentration after 4th passage measured after 3 days by MTS assay relative to control. On the set-up: scale not given: the % may be the effect or the level left. In kind it is cell-based. In short, it runs like this:
as §1

Data set [14] has the same target. Put plainly: Inhibition of Rhinovirus B14 capsid infected in human HeLa Rh cells assessed as number of wells with full cytopathic effect at 4 times EC50 concentration after 4th passage measured after 3 days by MTS assay relative to control. On the set-up: scale not given: the % may be the effect or the level left. In kind it is cell-based. In short, it runs like this: as §1

Data set [15] shares this target. Put plainly: Inhibition of Rhinovirus B14 capsid infected in human HeLa Rh cells assessed as number of wells with full cytopathic effect at 2 times EC50 concentration after 3rd passage measured after 3 days by MTS assay relative to control. In kind it is cell-based. On the set-up: scale not given: the % may be the effect or the level left. In short, it runs like this: as §1

Data set [16] shares this target. Put plainly: Inhibition of Rhinovirus B14 capsid infected in human HeLa Rh cells assessed as number of wells with full cytopathic effect at EC50 concentration after 1st passage measured after 3 days by MTS assay relative to control. In kind it is cell-based. On the set-up: scale not given: the % may be the effect or the level left. In short, it runs like this:
as §1

Data set [17] shares this target. The data set can be described thus: Inhibition of Rhinovirus B14 capsid infected in human HeLa Rh cells assessed as reduction in viral replication at 1 uM administered 2 hrs before infection measured after 8 hrs post infection by RT-qPCR analysis. In kind it is cell-based. In short, it runs like this:
as §2

Data set [18] has the same target. Put plainly: Inhibition of Rhinovirus B14 capsid infected in human HeLa Rh cells assessed as number of wells with full cytopathic effect at 2 times EC50 concentration after 2nd passage measured after 3 days by MTS assay relative to control. In kind it is cell-based. Set-up: scale not given: the % may be the effect or the level left. In short, it runs like this: as §1

For data set [19], the system named is rhinovirus B14. The data set can be described thus: Antiviral activity against Rhinovirus B14 infected in human HeLa Rh cells assessed as reduction in viral replication at 1 uM administered at >= 2 hrs post infection measured after 8 hrs post infection by RT-qPCR analysis. In kind it is functional, organism-based. In short, it runs like this:
as §2

Data set [20] addresses T1, VP1 capsid protein (Human rhinovirus sp.). Put plainly: Inhibition of Rhinovirus B14 capsid infected in human HeLa Rh cells assessed as number of wells with full cytopathic effect at EC50 concentration after 2nd passage measured after 3 days by MTS assay relative to control. On the set-up: scale not given: the % may be the effect or the level left. In kind it is cell-based. In short, it runs like this:
as §1

Data set [21] has the same target. Put plainly: Inhibition of capsid of VP1 C199W mutant harboring Rhinovirus B14 assessed as reduction of virus induced cytopathic effect at 1 times EC50 concentration after 4th passage measured after 3 days by MTS assay.

Activity calls are given as the source filed them. The rule behind the calls is not given here.

As a reminder, the CC50 is the concentration that lowers cell viability or growth by half.

Turning to `Cn1cc(-c2ccc(CC(O)c3ccc(-n4cccn4)cc3)c([N+](=O)[O-])c2)cn1` (racemic), the inhibition entry in data set [1] and in data set [5] was “inactive” each time. The Activity in data set [2] came out at 50%; in data set [4], 0%; in [7], 0%; in data set [8], 0%; in data set [9], 0%; in [11], 50%. In addition, the Activity in [13] was 50%; in [14], 0%; in data set [15], 0%; in data set [16] it was 0%; in data set [18], 0%; in data set [20] it was 0%. Moreover, the result in [3] was Active. In addition, in [6], the CC50 at 72 h lay in the range of 247 to 1000 µM. Moreover, the inhibition result in data set [10], in [17] and in data set [21] was “Active” throughout. For the same compound, the selectivity ratio in data set [12] was 1240 to 5000. Further, in [19], the result was inactive.
